From ChEMBL document CHEMBL1165856, “Naftifine-analogues as anti-Trypanosoma cruzi agents” (Eur J Med Chem, 2010)
≈ marks a conversion by molar mass, not a printed value.

What was measured:
Trypanosoma cruzi [1] = assay: Antitrypanosomal activity against Trypanosoma cruzi Tulahuen 2 at 25 uM; type: functional
Summary of the method: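 Tulahuen 2 epimastigotes (8 × 10⁶ cells/mL, 28 °C, BHI-tryptose with 5% FBS) were exposed to a single drug concentration, with final DMSO ≤0.4% and a vehicle control. Percent growth inhibition = {1 − [(Ap − A0p)/(Ac − A0c)]} × 100, using A600 of drug and control cultures at day 0 and day 5.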

Saccharomyces cerevisiae = assay: Antifungal activity against Saccharomyces cerevisiae ATCC 9763 after 48 hrs; type: functional; settings: ATCC 9763, 48 h
Summary of the method: (§1)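 CLSI M27-A2 broth microdilution in RPMI 1640 buffered to pH 7.0 with MOPS. Inoculum is 10³ CFU/mL from Sabouraud-grown yeasts. Compound is two-fold serially diluted, final DMSO ≤1%. Incubated at 35 °C in a moist, dark chamber and read visually at 48 h. MIC is the lowest concentration giving total growth inhibition.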

[2] = system: Trichophyton mentagrophytes; assay: Antifungal activity against Trichophyton mentagrophytes ATCC 9972 after 48 hrs; type: functional; settings: ATCC 9972, 48 h
Summary of the method: (§2)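 Dermatophytes were tested by CLSI M38-A microdilution in MOPS-buffered RPMI 1640 at pH 7.0. Inoculum is 10³ CFU/mL, with two-fold serial compound dilutions and final DMSO ≤1%. Trays are kept at 28–30 °C in a moist, dark chamber. MIC is the lowest concentration with total growth inhibition, read visually when control growth allows.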

Candida tropicalis = assay: Antifungal activity against Candida tropicalis C 131 2000 after 48 hrs; type: functional; settings: Candida tropicalis, C 131 2000, 48 h; for MIC: read-out: MIC; summary of the method: as §1
Candida albicans = assay: Antifungal activity against Candida albicans ATCC 10231 after 48 hrs; type: functional; settings: ATCC 10231, 48 h; summary of the method: as §1
Nannizzia gypsea = assay: Antifungal activity against Microsporum gypseum C 115 after 48 hrs; type: functional; settings: C 115, 48 h; summary of the method: as §2
Aspergillus niger = assay: Antifungal activity against Aspergillus niger ATCC 9029 after 48 hrs; type: functional; settings: ATCC 9029, 48 h
Summary of the method: (§3)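 Aspergillus spp. were tested by CLSI M38-A broth microdilution in RPMI 1640 with MOPS at pH 7.0. Spore inoculum is 10³ CFU/mL, with two-fold compound dilutions and final DMSO ≤1%. Incubated at 35 °C in a moist, dark chamber. MIC is read visually as total growth inhibition, at a time set by growth of the control fungus.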

Cryptococcus neoformans = assay: Antifungal activity against Cryptococcus neoformans ATCC 32264 after 48 hrs; type: functional; settings: Cryptococcus neoformans, ATCC 32264, 48 h; for MIC: read-out: MIC; summary of the method: as §1
Aspergillus flavus = assay: Antifungal activity against Aspergillus flavus ATCC 9170 after 48 hrs; type: functional; settings: ATCC 9170, 48 h; summary of the method: as §3
Trichophyton rubrum = assay: Antifungal activity against Trichophyton rubrum C 113 after 48 hrs; type: functional; settings: C 113, 48 h; summary of the method: as §2
Aspergillus fumigatus = assay: Antifungal activity against Aspergillus fumigatus ATCC 26934 after 48 hrs; type: functional; settings: ATCC 26934, 48 h; summary of the method: as §3
Trypanosoma cruzi [3] = assay: Antitrypanosomal activity against Trypanosoma cruzi Tulahuen 2; type: functional; settings: read-out: ID50 (the source's name)
Summary of the method: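 Epimastigotes were grown at 28 °C in BHI-tryptose with 5% FBS. Stationary-phase parasites are inoculated at 8 × 10⁶ cells/mL into medium containing increasing drug concentrations from DMSO stock (final DMSO ≤0.4%; vehicle control). Growth is followed by A600. ID50 is the concentration that halves the day-5 absorbance ratio relative to control.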

[4] = Selectivity index, ratio of ID50 for mouse J774 cells to ID50 for Trypanosoma cruzi Tulahuen 2; type: toxicity, cell-based; settings: J774 cells versus Trypanosoma cruzi Tulahuen 2
Summary of the method: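 Selectivity index is the ID50 in J-774 macrophages (48 h MTT) divided by the ID50 against Tulahuen 2 epimastigotes (day-5 A600 growth).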

[5] = Cytotoxicity against mouse J774 cells after 48 hrs by MTT assay; type: cell-based; settings: read-out: ID50
Summary of the method: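 J-774 macrophages were seeded at 1 × 10⁵ cells/well in RPMI 1640 with 20% heat-inactivated FCS and left to attach for 48 h at 37 °C in 5% CO₂. Cells were then exposed to compounds for 48 h. MTT was added at 0.4 mg/mL final, formazan was dissolved in DMSO, and A595 was read. ID50 is the concentration cutting control absorbance by 50%, averaged over three experiments.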

O=[N+]([O-])c1ccc2c(c1)c(OCc1ccccc1)nn2CCOCCN(CCC/C=C/c1ccccc1)CCOCCn1nc(OCc2ccccc2)c2cc([N+](=O)[O-])ccc21
inhibition at 25 µM (Trypanosoma cruzi [1]): 0%

C=CCNC(=S)N/N=C/c1ccc2c(c1)[n+]([O-])c(C#N)c(N)[n+]2[O-]
MIC (Saccharomyces cerevisiae): > 250 µg/mL | MIC [2]: > 250 µg/mL | MIC (Candida tropicalis): > 250 µg/mL | MIC (Candida albicans): > 250 µg/mL | inhibition at 25 µM (Trypanosoma cruzi [1]): 6% | MIC (Nannizzia gypsea): > 250 µg/mL | MIC (Aspergillus niger): > 250 µg/mL | MIC (Cryptococcus neoformans): > 250 µg/mL | MIC (Aspergillus flavus): > 250 µg/mL | MIC (Trichophyton rubrum): > 250 µg/mL | MIC (Aspergillus fumigatus): > 250 µg/mL

Cc1c(C(=O)Nc2ccccc2)[n+]([O-])c2cc(CN3CCN(C/C=C/c4ccccc4)CC3)ccc2[n+]1[O-]
MIC (Saccharomyces cerevisiae): > 250 µg/mL | MFC [2]: > 250 µg/mL | MIC [2]: 125 µg/mL (≈ 245 µM) | IC50 (Trypanosoma cruzi [3]): 25.4 µM | MIC (Candida tropicalis): > 250 µg/mL | MIC (Candida albicans): > 250 µg/mL | MFC (Nannizzia gypsea): > 250 µg/mL | MIC (Nannizzia gypsea): 125 µg/mL (≈ 245 µM) | MIC (Aspergillus niger): > 250 µg/mL | MIC (Aspergillus flavus): > 250 µg/mL | MFC (Trichophyton rubrum): > 250 µg/mL | MIC (Trichophyton rubrum): 125 µg/mL (≈ 245 µM) | MIC (Aspergillus fumigatus): > 250 µg/mL

C=CCNC(=S)N/N=C/c1ccc2c(c1)[n+]([O-])c(C(=O)Nc1ccccc1)c(C)[n+]2[O-]
MIC (Saccharomyces cerevisiae): > 250 µg/mL | MFC [2]: 250 µg/mL (≈ 573 µM) | MIC [2]: 250 µg/mL (≈ 573 µM) | MIC (Candida tropicalis): > 250 µg/mL | MIC (Candida albicans): > 250 µg/mL | inhibition at 25 µM (Trypanosoma cruzi [1]): 0% | MFC (Nannizzia gypsea): 250 µg/mL (≈ 573 µM) | MIC (Nannizzia gypsea): 250 µg/mL (≈ 573 µM) | MIC (Aspergillus niger): > 250 µg/mL | MFC (Cryptococcus neoformans): > 250 µg/mL | MIC (Cryptococcus neoformans): 250 µg/mL (≈ 573 µM) | MIC (Aspergillus flavus): > 250 µg/mL | MFC (Trichophyton rubrum): 250 µg/mL (≈ 573 µM) | MIC (Trichophyton rubrum): 250 µg/mL (≈ 573 µM) | MIC (Aspergillus fumigatus): > 250 µg/mL

C=CCNC(=S)N/N=C/c1ccc2c(c1)[n+]([O-])c(C(=O)OCC)c(-c1ccccc1)[n+]2[O-]
IC50 (Trypanosoma cruzi [3]): 7.5 µM | selectivity ratio [4]: > 33.3 | CC50 at 48 h [5]: > 400 µM

C=CCNC(=S)N/N=C/c1ccc2c(c1)[n+]([O-])c(C)c(C)[n+]2[O-]
MIC (Saccharomyces cerevisiae): > 250 µg/mL | MIC [2]: > 250 µg/mL | MIC (Candida tropicalis): > 250 µg/mL | MIC (Candida albicans): > 250 µg/mL | inhibition at 25 µM (Trypanosoma cruzi [1]): 21% | MIC (Nannizzia gypsea): > 250 µg/mL | MIC (Aspergillus niger): > 250 µg/mL | MIC (Cryptococcus neoformans): > 250 µg/mL | MIC (Aspergillus flavus): > 250 µg/mL | MIC (Trichophyton rubrum): > 250 µg/mL | MIC (Aspergillus fumigatus): > 250 µg/mL

C=CCNC(=S)N/N=C/c1ccc2c(c1)=[N+]([O-])C(C)(C)[N+]=2[O-]
MIC (Saccharomyces cerevisiae): > 250 µg/mL | MFC [2]: 250 µg/mL (≈ 783 µM) | MIC [2]: 250 µg/mL (≈ 783 µM) | IC50 (Trypanosoma cruzi [3]): 7.2 µM | selectivity ratio [4]: 14.4 | MIC (Candida tropicalis): > 250 µg/mL | MIC (Candida albicans): > 250 µg/mL | MFC (Nannizzia gypsea): 250 µg/mL (≈ 783 µM) | MIC (Nannizzia gypsea): 250 µg/mL (≈ 783 µM) | MIC (Aspergillus niger): > 250 µg/mL | MIC (Cryptococcus neoformans): > 250 µg/mL | CC50 at 48 h [5]: 104 µM | MIC (Aspergillus flavus): > 250 µg/mL | MFC (Trichophyton rubrum): 250 µg/mL (≈ 783 µM) | MIC (Trichophyton rubrum): 250 µg/mL (≈ 783 µM) | MIC (Aspergillus fumigatus): > 250 µg/mL

CN(C/C=C/c1ccccc1)Cc1ccc2c(c1)[n+]([O-])c(C#N)c(N)[n+]2[O-]
inhibition at 25 µM (Trypanosoma cruzi [1]): 0%

N#Cc1c(N)[n+]([O-])c2ccc(CN3CCN(C/C=C/c4ccccc4)CC3)cc2[n+]1[O-]
inhibition at 25 µM (Trypanosoma cruzi [1]): 0%

CN(C/C=C/c1ccccc1)CCCCCn1nc(OCc2ccccc2)c2cc([N+](=O)[O-])ccc21
IC50 (Trypanosoma cruzi [3]): 7.8 µM | selectivity ratio [4]: < 12.8 | CC50 at 48 h [5]: < 100 µM

CCOC(=O)c1c(-c2ccccc2)[n+]([O-])c2ccc(CN3CCN(C/C=C/c4ccccc4)CC3)cc2[n+]1[O-]
MFC (Saccharomyces cerevisiae): 250 µg/mL (≈ 477 µM) | MIC (Saccharomyces cerevisiae): 125 µg/mL (≈ 238 µM) | MFC [2]: 250 µg/mL (≈ 477 µM) | MIC [2]: 125 µg/mL (≈ 238 µM) | IC50 (Trypanosoma cruzi [3]): 9.5 µM | selectivity ratio [4]: < 10.5 | MFC (Candida tropicalis): > 250 µg/mL | MIC (Candida tropicalis): 250 µg/mL (≈ 477 µM) | MFC (Candida albicans): > 250 µg/mL | MIC (Candida albicans): 250 µg/mL (≈ 477 µM) | MFC (Nannizzia gypsea): > 250 µg/mL | MIC (Nannizzia gypsea): 250 µg/mL (≈ 477 µM) | MIC (Aspergillus niger): > 250 µg/mL | MFC (Cryptococcus neoformans): 250 µg/mL (≈ 477 µM) | MIC (Cryptococcus neoformans): 125 µg/mL (≈ 238 µM) | CC50 at 48 h [5]: < 100 µM | MIC (Aspergillus flavus): > 250 µg/mL | MFC (Trichophyton rubrum): 250 µg/mL (≈ 477 µM) | MIC (Trichophyton rubrum): 125 µg/mL (≈ 238 µM) | MIC (Aspergillus fumigatus): > 250 µg/mL

N#Cc1c2ccccc2[n+]([O-])n1CC/C=C\c1ccc(Cl)cc1
inhibition at 25 µM (Trypanosoma cruzi [1]): 20%

N#Cc1c2ccccc2[n+]([O-])n1C/C=C/c1ccccc1
MIC (Saccharomyces cerevisiae): > 250 µg/mL | MFC [2]: 125 µg/mL (≈ 454 µM) | MIC [2]: 62.5 µg/mL (≈ 227 µM) | MIC (Candida tropicalis): > 250 µg/mL | MIC (Candida albicans): > 250 µg/mL | inhibition at 25 µM (Trypanosoma cruzi [1]): 28% | MFC (Nannizzia gypsea): 125 µg/mL (≈ 454 µM) | MIC (Nannizzia gypsea): 62.5 µg/mL (≈ 227 µM) | MIC (Aspergillus niger): > 250 µg/mL | MIC (Cryptococcus neoformans): > 250 µg/mL | MIC (Aspergillus flavus): > 250 µg/mL | MFC (Trichophyton rubrum): 125 µg/mL (≈ 454 µM) | MIC (Trichophyton rubrum): 62.5 µg/mL (≈ 227 µM) | MIC (Aspergillus fumigatus): > 250 µg/mL

[O-][n+]1onc2ccc(CN3CCN(C/C=C/c4ccccc4)CC3)cc21
inhibition at 25 µM (Trypanosoma cruzi [1]): 14%
